Calls of active or inactive are those of the source. The rule behind the calls is not given here.
Columns and labels:
[1] = tested on: M14; assay: Induction of apoptosis in human M14 cells overexpressing NICD assessed as reduction in Bcl-2 expression at 2 uM by Western blot analysis; type: functional, cell-based
[2] = tested on: A-375; assay: Induction of apoptosis in human A-375 cells overexpressing NICD assessed as reduction in Bcl-2 expression at 2 uM by Western blot analysis; type: functional, cell-based
[3] = tested on: A-375; assay: Antiinvasive activity against human A-375 cells overexpressing NICD at 2 uM by transwell assay; type: functional, cell-based
In short: (§1)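 Transwell assay in M14 or A375 cells cultured in high-glucose DMEM with 10% FBS and penicillin/streptomycin; NICD overexpression plasmid transfected with Lipofectamine 2000. Invasion inserts coated with Matrigel diluted 1:6 in serum-free 1640 medium and set at 37 °C for 4 h; migration inserts uncoated, 5000 cells seeded. Control cells received DMSO. Migrated or invaded cells counted.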

[4] = target: T1, Histone-lysine N-methyltransferase EHMT2 (Homo sapiens) (UniProt Q96KQ7); assay: Inhibition of G9a in human A-375 cells assessed as reduction in AKT phosphorylation at 2 uM by Western blot analysis; type: cell-based
T1 sequence (whole entry): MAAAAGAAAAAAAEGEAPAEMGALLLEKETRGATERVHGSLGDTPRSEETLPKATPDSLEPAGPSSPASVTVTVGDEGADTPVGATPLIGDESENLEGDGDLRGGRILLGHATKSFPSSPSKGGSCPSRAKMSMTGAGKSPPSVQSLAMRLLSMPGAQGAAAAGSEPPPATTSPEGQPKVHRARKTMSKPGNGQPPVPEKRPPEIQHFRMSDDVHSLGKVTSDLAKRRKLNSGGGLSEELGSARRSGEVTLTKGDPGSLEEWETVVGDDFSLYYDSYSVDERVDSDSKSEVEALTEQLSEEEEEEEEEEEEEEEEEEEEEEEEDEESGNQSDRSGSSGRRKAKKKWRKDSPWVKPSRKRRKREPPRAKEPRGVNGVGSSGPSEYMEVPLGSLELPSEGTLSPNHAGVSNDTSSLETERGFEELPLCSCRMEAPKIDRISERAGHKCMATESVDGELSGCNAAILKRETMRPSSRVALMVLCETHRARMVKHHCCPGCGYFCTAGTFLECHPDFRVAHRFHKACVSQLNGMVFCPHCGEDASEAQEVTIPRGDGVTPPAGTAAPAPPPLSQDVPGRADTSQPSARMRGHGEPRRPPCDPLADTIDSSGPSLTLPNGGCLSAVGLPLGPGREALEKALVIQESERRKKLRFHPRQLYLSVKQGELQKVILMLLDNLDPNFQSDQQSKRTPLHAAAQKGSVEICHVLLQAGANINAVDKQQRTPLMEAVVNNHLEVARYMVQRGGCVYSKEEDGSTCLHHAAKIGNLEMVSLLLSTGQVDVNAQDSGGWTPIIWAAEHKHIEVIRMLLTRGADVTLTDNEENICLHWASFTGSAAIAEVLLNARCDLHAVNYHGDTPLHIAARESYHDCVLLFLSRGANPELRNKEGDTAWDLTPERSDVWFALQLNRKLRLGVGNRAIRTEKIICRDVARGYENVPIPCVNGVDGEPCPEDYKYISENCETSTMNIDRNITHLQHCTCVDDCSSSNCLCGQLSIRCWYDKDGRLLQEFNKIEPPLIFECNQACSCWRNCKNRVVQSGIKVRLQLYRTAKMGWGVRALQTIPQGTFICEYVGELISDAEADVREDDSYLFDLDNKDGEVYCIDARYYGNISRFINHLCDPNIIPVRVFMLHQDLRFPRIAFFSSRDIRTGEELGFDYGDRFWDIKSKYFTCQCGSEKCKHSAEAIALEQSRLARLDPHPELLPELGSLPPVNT

[5] = tested on: A-375; assay: Induction of apoptosis in human A-375 cells overexpressing […] assessed as early apoptotic cells by Annexin V-FITC/PI staining based flow cytometry (Rvb-0.43%); type: functional; details: dose 2 µM
[6] = target: T1, Histone-lysine N-methyltransferase EHMT2 (Homo sapiens); assay: Inhibition of G9a in human A-375 cells assessed as decrease in Notch1 expression at 2 uM by Western blot analysis; type: cell-based
[7] = tested on: M14; assay: Antiproliferative activity against human M14 cells overexpressing NICD assessed as reduction in cell proliferation at 2 uM by CCK-8 assay; type: functional, cell-based
In short: (§2)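 CCK8 proliferation assay. M14 or A375 cells, NICD plasmid-transfected where stated, were seeded at about 1000 cells per well, with 0.1% DMSO-treated cells as control. CCK8 reagent was added every 24 h and incubated 90 min at 37 °C, then OD read at 450 nm to build a proliferation curve. IC50 came from a dose-dependent viability series in A375.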

[8] = tested on: M14; assay: Induction of apoptosis in human M14 cells overexpressing NCID assessed as early apoptotic cells by Annexin V-FITC/PI staining based flow cytometry (Rvb-0.43%); type: functional; details: dose 2 µM
[9] = target: T1, Histone-lysine N-methyltransferase EHMT2 (Homo sapiens); assay: Inhibition of G9a in human A-375 cells overexpressing NICD assessed as reduction in AKT phosphorylation at 2 uM by Western blot analysis; type: cell-based
[10] = target: T1, Histone-lysine N-methyltransferase EHMT2 (Homo sapiens); assay: Inhibition of G9a in human M14 cells assessed as decrease in Notch1 expression at 2 uM by Western blot analysis; type: cell-based
[11] = target: T1, Histone-lysine N-methyltransferase EHMT2 (Homo sapiens); assay: Inhibition of G9a in human A-375 cells assessed as decrease in Hes1 expression at 2 uM by Western blot analysis; type: cell-based
[12] = tested on: A-375; assay: Induction of apoptosis in human A-375 cells overexpressing […] assessed as late apoptotic cells by Annexin V-FITC/PI staining based flow cytometry (Rvb-3.10%); type: functional; details: dose 2 µM
[13] = tested on: A-375; assay: Induction of apoptosis in human A-375 cells overexpressing […] assessed as necrotic cells by Annexin V-FITC/PI staining based flow cytometry (Rvb-1.34%); type: functional; details: dose 2 µM
[14] = tested on: M14; assay: Induction of apoptosis in human M14 cells assessed as reduction in Bcl-2 expression at 2 uM by Western blot analysis; type: functional, cell-based
[15] = tested on: M14; assay: Induction of apoptosis in human M14 cells assessed as increase in cleaved Caspase-3 expression at 2 uM by Western blot analysis; type: functional, cell-based
[16] = tested on: A-375; assay: Cytotoxicity against human A-375 cells assessed as effect on cell survival at <0.5 nM by CCK-8 assay; type: functional, cell-based
[17] = tested on: M14; assay: Induction of apoptosis in human M14 cells assessed as early apoptotic cells at 2 uM by Annexin V-FITC/PI staining based flow cytometry (reference value: 0.43%); type: functional
[18] = tested on: M14; assay: Antimigratory activity against human M14 cells overexpressing NICD at 2 uM by transwell assay; type: functional, cell-based; in short: as §1
[19] = tested on: M14; assay: Induction of apoptosis in human M14 cells overexpressing NCID assessed as late apoptotic cells by Annexin V-FITC/PI staining based flow cytometry (Rvb-3.10%); type: functional; details: dose 2 µM
[20] = target: T1, Histone-lysine N-methyltransferase EHMT2 (Homo sapiens); assay: Inhibition of G9a in human M14 cells assessed as decrease in H3K9me2 expression at 2 uM by Western blot analysis; type: cell-based
[21] = tested on: A-375; assay: Antiproliferative activity against human A-375 cells overexpressing NICD assessed as reduction in cell proliferation at 2 uM by CCK-8 assay; type: functional, cell-based; in short: as §2
[22] = target: T1, Histone-lysine N-methyltransferase EHMT2 (Homo sapiens); assay: Inhibition of G9a in human M14 cells overexpressing NICD assessed as reduction in AKT phosphorylation at 2 uM by Western blot analysis; type: cell-based
[23] = tested on: A-375; assay: Induction of apoptosis in human A-375 cells assessed as increase in cleaved Caspase-3 expression at 2 uM by Western blot analysis; type: functional, cell-based
[24] = tested on: M14; assay: Antiproliferative activity against human M14 cells assessed as reduction in cell proliferation at 2 uM by CCK-8 assay; type: functional, cell-based; in short: as §2
[25] = target: T1, Histone-lysine N-methyltransferase EHMT2 (Homo sapiens); assay: Inhibition of G9a in human A-375 cells assessed as decrease in H3K9me2 expression at 2 uM by Western blot analysis; type: cell-based
[26] = tested on: A-375; assay: Induction of apoptosis in human A-375 cells assessed as necrotic cells at 2 uM by Annexin V-FITC/PI staining based flow cytometry (reference value: 1.34%); type: functional

- inhibition [4]: Active
- inhibition [6]: Active
- inhibition [9]: inactive
- inhibition [10]: Active
- inhibition [11]: Active
- inhibition [20]: Active
- inhibition [22]: inactive
- inhibition [25]: Active
Structure (SMILES): COc1cc2c(NC3CCN(C(C)C)CC3)nc(N3CCC(F)(F)CC3)nc2cc1OCCCN1CCCC1
- Activity [1]: inactive
- Activity [2]: inactive
- Activity [3]: inactive
- Activity [5]: 0.75%
- Activity [7]: inactive
- Activity [8]: 0.75%
- Activity [12]: 3.59%
- Activity [13]: 0.76%
- Activity [14]: Active
- Activity [15]: Active
- Activity [16]: inactive
- Activity [17]: 4.8%
- Activity [18]: inactive
- Activity [19]: 3.59%
- Activity [21]: inactive
- Activity [23]: Active
- Activity [24]: Active
- Activity [26]: 0.27%

— ChEMBL document CHEMBL5712912, “Abnormal overexpression of G9a in melanoma cells promotes cancer progression via upregulation of the Notch1 signaling pathway” (Aging (Albany NY), 2020)
